This note sets out measurements from ChEMBL document CHEMBL3046413, “Synthesis and insecticidal activity of some novel fraxinellone-based esters” (2012).

Holding throughout (format): functional
For experiment [1], the system named is Mythimna separata. Kind of experiment: Insecticidal activity against Mythimna separata (Oriental armyworm) in wheat leaves assessed as mortality rate at 1 mg/mL at 25 degC measured after 35 days by leaf-dipping method relative to control. Particulars: 840 h. The gist of the method:
(§1)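 Leaf-dipping assay on pre-third-instar M. separata larvae. Compounds dissolved in acetone at 1 mg/mL; fresh wheat leaves dipped 3 s, then air-dried. Acetone-treated leaves served as control. 30 larvae per compound in groups of 10 per dish, with treated leaves replenished when consumed. After 48 h, larvae were switched to untreated fresh leaves. Corrected mortality = (T − C) × 100/(1 − C); three replicates.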

The test system of experiment [2] is Mythimna separata. Nature of the experiment: Insecticidal activity against Mythimna separata (Oriental armyworm) in wheat leaves assessed as mortality rate at 1 mg/mL at 25 degC measured after 25 days by leaf-dipping method relative to control. To be noted: 600 h. The method in brief: as §1
Experiment [3] has as its system Mythimna separata. Nature of the experiment: Insecticidal activity against Mythimna separata (Oriental armyworm) in wheat leaves assessed as mortality rate at 1 mg/mL at 25 degC measured after 10 days by leaf-dipping method relative to control. To be noted: 240 h. The method in brief: as §1

For orientation: mortality means the share of the test organisms that died. Regarding `CC1=C2C(=O)O[C@@H](c3ccoc3)[C@]2(C)CC[C@H]1OC(=O)COc1cccc2cccnc12`, the figures for the mortality at 1000 µg/mL in the experiment on Mythimna separata [1], with Mythimna separata [2] and with Mythimna separata [3] were 51.9%, 37% and 13.8%, respectively.

Take `COc1cccc2ccc(C(=O)O[C@@H]3CC[C@]4(C)C(=C3C)C(=O)O[C@H]4c3ccoc3)nc12`: the mortality at 1000 µg/mL turned out to be 63% in the experiment with Mythimna separata [1], 48.1% with Mythimna separata [2] and 20.7% in the experiment with Mythimna separata [3].

As for `CCCCCCCC(=O)OCC1=C2C(=O)O[C@@H](c3ccoc3)[C@]2(C)CCC1`, the figures for the mortality at 1000 µg/mL in the experiment with Mythimna separata [1], in the experiment on Mythimna separata [2] and with Mythimna separata [3] were 33.3%, 25.9% and 6.9%, respectively.

As to `C[C@@]12CCCC(COC(=O)Cc3ccccc3)=C1C(=O)O[C@H]2c1ccoc1`, the mortality at 1000 µg/mL in the experiment with Mythimna separata [1] came out at 44.4%; with Mythimna separata [2], 33.3%; in the experiment on Mythimna separata [3] it was 27.6%.

With `C[C@@]12CCCC(COC(=O)Cc3cccc4ccccc34)=C1C(=O)O[C@H]2c1ccoc1`, the mortality at 1000 µg/mL in the experiment with Mythimna separata [1] was found to be 48.1%; with Mythimna separata [2], 33.3%; in the experiment with Mythimna separata [3], 20.7%.

Consider `C[C@@]12CCCC(COC(=O)c3ccccc3)=C1C(=O)O[C@H]2c1ccoc1`, for which the values for the mortality at 1000 µg/mL in the experiment with Mythimna separata [1], with Mythimna separata [2] and in the experiment with Mythimna separata [3] were 29.6%, 29.6% and 17.2%, respectively.

With `Cc1ccc(C(=O)OCC2=C3C(=O)O[C@@H](c4ccoc4)[C@]3(C)CCC2)cc1`, the mortality at 1000 µg/mL turned out to be 29.6% in the experiment on Mythimna separata [1], 29.6% in the experiment with Mythimna separata [2] and 17.2% in the experiment on Mythimna separata [3].

On to `C[C@@]12CCCC(COC(=O)c3ccc(F)cc3)=C1C(=O)O[C@H]2c1ccoc1`, for which the values for the mortality at 1000 µg/mL in the experiment with Mythimna separata [1], in the experiment with Mythimna separata [2] and with Mythimna separata [3] were 51.9%, 40.7% and 10.3%, respectively.

For the compound `C[C@@]12CCCC(COC(=O)c3cccc(F)c3)=C1C(=O)O[C@H]2c1ccoc1`, the mortality at 1000 µg/mL stood at 55.6% with Mythimna separata [1], 51.9% with Mythimna separata [2] and 24.1% in the experiment with Mythimna separata [3].

For `C[C@@]12CCCC(COC(=O)c3ccc(Cl)cc3)=C1C(=O)O[C@H]2c1ccoc1`, the mortality at 1000 µg/mL in the experiment with Mythimna separata [1] came to 40.7%; in the experiment on Mythimna separata [2] it was 25.9%; in the experiment on Mythimna separata [3], 6.9%.

As to `C[C@@]12CCCC(COC(=O)c3cccc(Br)c3)=C1C(=O)O[C@H]2c1ccoc1`, the mortality at 1000 µg/mL was 33.3% in the experiment on Mythimna separata [1], 25.9% in the experiment on Mythimna separata [2] and 13.8% in the experiment on Mythimna separata [3].

On to `C[C@@]12CCCC(COC(=O)c3ccc(Br)cc3)=C1C(=O)O[C@H]2c1ccoc1`, for which the mortality at 1000 µg/mL in the experiment with Mythimna separata [1] was found to be 33.3%; with Mythimna separata [2], 29.6%; in the experiment with Mythimna separata [3], 24.1%.

Turning to `C[C@@]12CCCC(COC(=O)c3cccc([N+](=O)[O-])c3)=C1C(=O)O[C@H]2c1ccoc1`, the mortality at 1000 µg/mL in the experiment with Mythimna separata [1] is 44.4%; in the experiment on Mythimna separata [2], 29.6%; with Mythimna separata [3] it was 24.1%.

Regarding `C[C@@]12CCCC(COC(=O)c3ccc([N+](=O)[O-])cc3)=C1C(=O)O[C@H]2c1ccoc1`, the mortality at 1000 µg/mL is 40.7% in the experiment on Mythimna separata [1], 33.3% with Mythimna separata [2] and 13.8% in the experiment on Mythimna separata [3].

For the compound `C[C@@]12CCCC(COC(=O)c3ccc(C#N)cc3)=C1C(=O)O[C@H]2c1ccoc1`, the mortality at 1000 µg/mL in the experiment on Mythimna separata [1] is 44.4%; with Mythimna separata [2], 25.9%; in the experiment with Mythimna separata [3] it was 6.9%.

Take `C[C@@]12CCCC(COC(=O)c3cccnc3)=C1C(=O)O[C@H]2c1ccoc1`: the mortality at 1000 µg/mL with Mythimna separata [1] was determined as 51.9%; in the experiment with Mythimna separata [2], 44.4%; in the experiment on Mythimna separata [3], 27.6%.

`C[C@@]12CCCC(COC(=O)c3ccncc3)=C1C(=O)O[C@H]2c1ccoc1`: the mortality at 1000 µg/mL stood at 59.3% in the experiment on Mythimna separata [1], 48.1% in the experiment with Mythimna separata [2] and 24.1% in the experiment with Mythimna separata [3].

As to `C[C@@]12CCCC(CO)=C1C(=O)O[C@H]2c1ccoc1`, the values for the mortality at 1000 µg/mL in the experiment on Mythimna separata [1], in the experiment on Mythimna separata [2] and in the experiment on Mythimna separata [3] were 40.7%, 29.6% and 10.3%, respectively.

As for `CCCCCCCC(=O)O[C@@H]1CC[C@]2(C)C(=C1C)C(=O)O[C@H]2c1ccoc1`, the mortality at 1000 µg/mL with Mythimna separata [1] was found to be 48.1%; in the experiment on Mythimna separata [2] it was 33.3%; with Mythimna separata [3], 10.3%.

In the case of `CCCCCCCCCCC(=O)O[C@@H]1CC[C@]2(C)C(=C1C)C(=O)O[C@H]2c1ccoc1`, the figures for the mortality at 1000 µg/mL in the experiment with Mythimna separata [1], in the experiment on Mythimna separata [2] and with Mythimna separata [3] were 48.1%, 40.7% and 20.7%, respectively.

As for `CC1=C2C(=O)O[C@@H](c3ccoc3)[C@]2(C)CC[C@H]1OC(=O)Cc1ccccc1`, the results for the mortality at 1000 µg/mL in the experiment on Mythimna separata [1], in the experiment with Mythimna separata [2] and in the experiment on Mythimna separata [3] were 44.4%, 37% and 31%, respectively.

For `CC1=C2C(=O)O[C@@H](c3ccoc3)[C@]2(C)CC[C@H]1OC(=O)Cc1cccc2ccccc12`, the values for the mortality at 1000 µg/mL in the experiment with Mythimna separata [1], in the experiment with Mythimna separata [2] and in the experiment with Mythimna separata [3] were 51.9%, 29.6% and 10.3%, respectively.

As for `CC1=C2C(=O)O[C@@H](c3ccoc3)[C@]2(C)CC[C@H]1OC(=O)c1ccccc1`, the mortality at 1000 µg/mL was found to be 44.4% in the experiment with Mythimna separata [1], 44.4% in the experiment on Mythimna separata [2] and 41.4% in the experiment with Mythimna separata [3].

With `CC1=C2C(=O)O[C@@H](c3ccoc3)[C@]2(C)CC[C@H]1OC(=O)c1ccc(C)cc1`, the mortality at 1000 µg/mL in the experiment with Mythimna separata [1] turned out to be 40.7%; in the experiment on Mythimna separata [2], 40.7%; in the experiment on Mythimna separata [3] it was 24.1%.

For the compound `CC1=C2C(=O)O[C@@H](c3ccoc3)[C@]2(C)CC[C@H]1OC(=O)c1ccc(F)cc1`, the results for the mortality at 1000 µg/mL with Mythimna separata [1], in the experiment with Mythimna separata [2] and in the experiment with Mythimna separata [3] were 63%, 51.9% and 24.1%, respectively.

Regarding `CC1=C2C(=O)O[C@@H](c3ccoc3)[C@]2(C)CC[C@H]1OC(=O)c1cccc(F)c1`, the mortality at 1000 µg/mL in the experiment on Mythimna separata [1] came to 44.4%; in the experiment on Mythimna separata [2], 29.6%; with Mythimna separata [3], 24.1%.

Consider `CC1=C2C(=O)O[C@@H](c3ccoc3)[C@]2(C)CC[C@H]1OC(=O)c1ccc(Cl)cc1`, for which the mortality at 1000 µg/mL worked out at 40.7% in the experiment with Mythimna separata [1], 33.3% with Mythimna separata [2] and 20.7% in the experiment with Mythimna separata [3].

Take `CC1=C2C(=O)O[C@@H](c3ccoc3)[C@]2(C)CC[C@H]1OC(=O)c1cccc(Br)c1`: the mortality at 1000 µg/mL turned out to be 44.4% in the experiment on Mythimna separata [1], 40.7% in the experiment on Mythimna separata [2] and 20.7% in the experiment with Mythimna separata [3].

On to `CC1=C2C(=O)O[C@@H](c3ccoc3)[C@]2(C)CC[C@H]1OC(=O)c1ccc(Br)cc1`, for which the results for the mortality at 1000 µg/mL in the experiment with Mythimna separata [1], with Mythimna separata [2] and with Mythimna separata [3] were 37%, 25.9% and 24.1%, respectively.

On to `CC1=C2C(=O)O[C@@H](c3ccoc3)[C@]2(C)CC[C@H]1OC(=O)c1cccc([N+](=O)[O-])c1`, for which the mortality at 1000 µg/mL came to 48.1% with Mythimna separata [1], 40.7% with Mythimna separata [2] and 10.3% in the experiment on Mythimna separata [3].

With `CC1=C2C(=O)O[C@@H](c3ccoc3)[C@]2(C)CC[C@H]1OC(=O)c1ccc([N+](=O)[O-])cc1`, the mortality at 1000 µg/mL was found to be 51.9% in the experiment with Mythimna separata [1], 40.7% in the experiment on Mythimna separata [2] and 27.6% in the experiment on Mythimna separata [3].

`CC1=C2C(=O)O[C@@H](c3ccoc3)[C@]2(C)CC[C@H]1OC(=O)c1ccc(C#N)cc1`: the mortality at 1000 µg/mL was 55.6% with Mythimna separata [1], 48.1% in the experiment with Mythimna separata [2] and 20.7% with Mythimna separata [3].

With `CC1=C2C(=O)O[C@@H](c3ccoc3)[C@]2(C)CC[C@H]1OC(=O)c1cccnc1`, the mortality at 1000 µg/mL in the experiment with Mythimna separata [1] was found to be 55.6%; in the experiment on Mythimna separata [2] it was 40.7%; with Mythimna separata [3], 20.7%.

Regarding `CC1=C2C(=O)O[C@@H](c3ccoc3)[C@]2(C)CC[C@H]1OC(=O)c1ccncc1`, the mortality at 1000 µg/mL with Mythimna separata [1] amounted to 66.7%; in the experiment on Mythimna separata [2], 48.1%; with Mythimna separata [3], 24.1%.

Turning to `CC1=C2C(=O)O[C@@H](c3ccoc3)[C@]2(C)CC[C@H]1OC(=O)c1ccco1`, the mortality at 1000 µg/mL came out at 51.9% with Mythimna separata [1], 40.7% in the experiment on Mythimna separata [2] and 31% in the experiment with Mythimna separata [3].

For `CC1=C2C(=O)O[C@@H](c3ccoc3)[C@]2(C)CC[C@H]1O` [4ALPHA-HYDROXYFRAXINELLONE], the results for the mortality at 1000 µg/mL in the experiment on Mythimna separata [1], in the experiment with Mythimna separata [2] and with Mythimna separata [3] were 48.1%, 37% and 20.7%, respectively.

Regarding `CC1=C2C(=O)O[C@@H](c3ccoc3)[C@]2(C)CCC1` [FRAXINELLONE], the mortality at 1000 µg/mL in the experiment with Mythimna separata [1] worked out at 44.4%; with Mythimna separata [2], 33.3%; in the experiment with Mythimna separata [3], 20.7%.

With `CC(=O)O[C@@H]1C[C@H](O)[C@@]23CO[C@@H](O)[C@]1(C)[C@@H]2C[C@@H](O)[C@]1(C)[C@@H]3C(=O)[C@H](OC(C)=O)[C@@]2(C)[C@H](c3ccoc3)C[C@H]3O[C@]321` [TOOSENDANIN], the results for the mortality at 1000 µg/mL with Mythimna separata [1], in the experiment on Mythimna separata [2] and with Mythimna separata [3] were 48.1%, 33.3% and 27.6%, respectively.
